In ChEMBL document CHEMBL5252662, “Rimonabant-Based Compounds Bearing Hydrophobic Amino Acid Derivatives as Cannabinoid Receptor Subtype 1 Ligands” (ACS Med Chem Lett, 2023):
pEC50, pKi: −log10 of the molar value. The source made the active and inactive calls. The rule behind the calls is not given here.

Experiments:
Mus musculus [1] = assay: Induction of food uptake in CD-1 mouse model at 10 mg/kg, ip measured after 1 hr; format: functional, organism-based
Outline: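 Mice dosed i.p. at 10 mg/kg and left 30 min. Each was then placed in an individual cage with 2 g of standard chow, and intake was measured over a 1 h test. Mean ± SEM from the same seven mice at each dose, compared with vehicle-treated animals.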

Mus musculus [2] = assay: Antinociceptive activity in CD-1 mouse assessed as increase in response time to thermal nociceptive stimuli at 10 ug, icv measured after 60 mins by hot plate test; format: functional, organism-based; conditions: dose 10.0 µg
Outline: (§1)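 Single i.c.v. injection of 10 μg/10 μL; vehicle saline with 0.1% v/v DMSO. Response latency to thermal stimulus on hot plate recorded over time after dosing. Expressed as % maximum possible effect (%MPE) ± SEM, N = 7.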

Cannabinoid receptor 1 [3] = target: T1, Cannabinoid receptor 1 (Rattus norvegicus, UniProt P20272); assay: Displacement of [3H]-WIN55212-2 from CB1R in rat brain membranes incubated for 60 mins by radioligand competitive binding assay; format: cell membranes, Membrane; conditions: for pKi: read-out: Ki
T1 sequence (P20272 whole entry): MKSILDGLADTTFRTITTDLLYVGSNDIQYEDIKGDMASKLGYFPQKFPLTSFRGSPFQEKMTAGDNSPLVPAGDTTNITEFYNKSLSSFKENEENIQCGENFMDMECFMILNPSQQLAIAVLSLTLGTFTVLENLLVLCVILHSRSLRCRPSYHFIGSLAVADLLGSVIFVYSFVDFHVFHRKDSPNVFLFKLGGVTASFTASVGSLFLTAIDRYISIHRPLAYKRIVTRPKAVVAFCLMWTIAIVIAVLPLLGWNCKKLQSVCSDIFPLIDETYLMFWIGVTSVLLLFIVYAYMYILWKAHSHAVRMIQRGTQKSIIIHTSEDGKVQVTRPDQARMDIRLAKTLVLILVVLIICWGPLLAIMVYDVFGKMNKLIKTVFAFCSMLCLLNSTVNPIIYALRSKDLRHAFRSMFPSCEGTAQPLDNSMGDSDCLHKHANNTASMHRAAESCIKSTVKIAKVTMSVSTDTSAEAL

Cannabinoid receptor 1 [4] = target: T1, Cannabinoid receptor 1; assay: Agonist activity at rat brain membrane CB1 receptor assessed as stimulation of [35S]GTPgammaS binding incubated for 60 mins; format: cell membranes
[5] = target: Cannabinoid receptor 1 (Rattus norvegicus) (UniProt P20272); assay: Agonist activity at rat brain membrane CB1 receptor assessed as stimulation of [35S]GTPgammaS binding incubated for 60 mins relative to control; format: cell membranes; conditions: filed as agonist
Sequence of Cannabinoid receptor 1 (Rattus norvegicus) (P20272 whole entry): as above

Mus musculus [6] = assay: Antinociceptive activity in CD-1 mouse assessed as increase in response time to thermal nociceptive stimuli at 10 ug, icv measured at 15 to 120 mins; format: functional, organism-based; conditions: dose 10.0 µg, time lower […], time upper […]; outline: as §1
Mus musculus [7] = assay: Anti-inflammatory activity against zymosan-induced paw edema CD-1 mouse model assessed as reduction of increased paw volume at 100 ug,sc administered 30 mins prior to zymosan challenge and measured after 1 to 4 hrs; format: functional, organism-based; conditions: dose 100.0 µg, time lower […], time upper […]

SMILES	Activity (Mus musculus [1])	Ki (Cannabinoid receptor 1 [3])	also measured
COC(=O)[C@@H](NC(=O)c1nn(-c2ccc(Cl)cc2Cl)c(-n2cccc2Cl)c1C)C(C)C	Active	–	–
Cc1c(C(=O)c2cccc3ccccc23)c2cccc3c2n1[C@H](CN1CCOCC1)CO3	–	–	Activity (Mus musculus [2]): Active
CNC(=O)[C@@H](NC(=O)c1nn(-c2ccc(Cl)cc2Cl)c(-n2cccc2Cl)c1C)C(C)(C)C	–	Not Active	–
Cc1c(C(=O)N[C@H](C(N)=O)C(C)(C)C)nn(-c2ccc(Cl)c(Cl)c2)c1-n1cccc1Cl	inactive	–	pEC50 (Cannabinoid receptor 1 [4]): 5.73; Emax [5]: 70%; pKi (Cannabinoid receptor 1 [3]): 7.35
Cc1c(C(=O)N[C@H](C(=O)O)C(C)(C)C)nn(-c2ccccc2)c1-n1cccc1	–	Not Active	–
COC(=O)[C@@H](NC(=O)c1cc(-n2cccc2)n(-c2ccccc2)n1)C(C)(C)C	Active	–	–
Cc1c(C(=O)N[C@H](C(N)=O)C(C)(C)C)nn(-c2ccc(Cl)cc2)c1-n1cccc1	inactive	–	–
CC(C)[C@H](NC(=O)c1cc(-n2cccc2)n(-c2ccccc2)n1)C(N)=O	–	Not Active	–
CC(C)[C@H](NC(=O)c1cc(-n2cccc2)n(-c2ccccc2)n1)C(=O)O	–	Not Active	–
Cc1c(C(=O)N[C@H](C(N)=O)C(C)(C)C)nn(-c2ccccc2)c1-n1cccc1	inactive	–	–
Cc1c(C(=O)N[C@H](C(=O)O)C(C)(C)C)nn(-c2ccc(Cl)cc2Cl)c1-n1cccc1Cl	–	Not Active	–
Cc1c(C(=O)N[C@H](C(=O)O)C(C)C)nn(-c2ccccc2)c1-n1cccc1	–	Not Active	–
Cc1c(C(=O)N[C@H](C(=O)O)C(C)C)nn(-c2ccc(Cl)cc2)c1-n1cccc1	–	Not Active	–
CC(C)(C)[C@H](NC(=O)c1cc(-n2cccc2)n(-c2ccccc2)n1)C(=O)O	–	Not Active	–
Cc1c(C(=O)N[C@H](C(N)=O)C(C)C)nn(-c2ccc(Cl)c(Cl)c2)c1-n1cccc1Cl	–	–	pEC50 (Cannabinoid receptor 1 [4]): 6.07; Emax [5]: 60%; pKi (Cannabinoid receptor 1 [3]): 6.35
CNC(=O)[C@@H](NC(=O)c1nn(-c2ccc(Cl)cc2)c(-n2cccc2)c1C)C(C)(C)C	Active	–	Activity (Mus musculus [6]): Active; Activity (Mus musculus [7]): Active
CC(C)(C)[C@H](NC(=O)c1cc(-n2cccc2)n(-c2ccc(Cl)cc2)n1)C(=O)O	–	Not Active	–
Cc1c(C(=O)N[C@H](C(=O)O)C(C)C)nn(-c2ccc(Cl)cc2Cl)c1-n1cccc1Cl	–	Not Active	–
COC(=O)[C@@H](NC(=O)c1cc(-n2cccc2)n(-c2ccc(Cl)cc2)n1)C(C)(C)C	inactive	–	–
COC(=O)[C@@H](NC(=O)c1nn(-c2ccc(Cl)cc2)c(-n2cccc2)c1C)C(C)(C)C	inactive	–	–
CC(C)[C@H](NC(=O)c1cc(-n2cccc2)n(-c2ccc(Cl)cc2)n1)C(=O)O	–	Not Active	–
COC(=O)[C@@H](NC(=O)c1cc(-n2cccc2)n(-c2ccc(Cl)cc2)n1)C(C)C	inactive	–	–
